In ChEMBL document CHEMBL3407343, “Functionalized tetrahydro-1H-pyrido[4,3-b]indoles: a novel chemotype with Sirtuin 2 inhibitory activity” (Eur J Med Chem, 2015):
In brackets after ≈: the same amount, converted by molar mass. Activity calls are given as the source filed them. No cut-off for these calls is given here.

Tests used:
[1] = target: T1, NAD-dependent protein deacetylase sirtuin-1 (Homo sapiens) (UniProt Q96EB6); assay: Inhibition of human recombinant SIRT1 assessed as deacetylation of N-acetyl lysine residue in p53 (317 to 320) at 10 uM after 30 mins by luciferase-mediated luminescence assay relative to control
T1 sequence (whole entry): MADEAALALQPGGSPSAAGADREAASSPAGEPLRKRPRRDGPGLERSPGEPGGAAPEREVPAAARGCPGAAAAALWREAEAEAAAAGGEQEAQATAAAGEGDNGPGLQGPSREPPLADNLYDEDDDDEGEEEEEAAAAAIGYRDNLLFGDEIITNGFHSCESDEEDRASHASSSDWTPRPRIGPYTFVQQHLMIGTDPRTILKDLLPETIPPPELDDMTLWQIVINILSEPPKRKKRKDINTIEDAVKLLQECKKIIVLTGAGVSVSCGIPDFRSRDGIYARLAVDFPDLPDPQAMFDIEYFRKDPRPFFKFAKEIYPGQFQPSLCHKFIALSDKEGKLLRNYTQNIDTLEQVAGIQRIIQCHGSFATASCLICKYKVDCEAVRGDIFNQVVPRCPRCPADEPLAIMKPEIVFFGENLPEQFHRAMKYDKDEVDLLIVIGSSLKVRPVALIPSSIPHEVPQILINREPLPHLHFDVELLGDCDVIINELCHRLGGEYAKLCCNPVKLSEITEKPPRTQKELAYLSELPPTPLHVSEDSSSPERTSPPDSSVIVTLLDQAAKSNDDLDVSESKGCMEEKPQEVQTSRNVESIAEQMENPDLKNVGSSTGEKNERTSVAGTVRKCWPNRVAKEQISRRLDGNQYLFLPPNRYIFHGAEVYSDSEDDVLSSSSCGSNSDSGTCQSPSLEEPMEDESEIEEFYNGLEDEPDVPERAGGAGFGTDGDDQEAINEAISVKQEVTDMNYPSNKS
In short: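 Recombinant human SIRT1 at 0.1 unit/well, with the enzyme amount chosen from the mid-linear range of a signal-to-noise titration, in Sirt-Glo buffer. Serially diluted inhibitor in DMSO covers a 10^3-fold range, with 2.5% DMSO final. The single-point screen is at a fixed 10 µM. Enzyme and inhibitor were agitated 30 min at 25 °C, then Sirt-Glo reagent added and shaken another 30 min at 25 °C before luminescence was read. Activity is % of the enzyme-only control after blank subtraction. IC50 comes from a sigmoidal fit of % activity against log concentration, run in triplicate across ≥2 independent experiments.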

[2] = target: T2, NAD-dependent protein deacetylase sirtuin-2 (Homo sapiens, UniProt Q8IXJ6); assay: Inhibition of human recombinant SIRT2 assessed as deacetylation of N-acetyl lysine residue in p53 (317 to 320) after 30 mins by luciferase-mediated luminescence assay
T2 sequence (Q8IXJ6 whole entry): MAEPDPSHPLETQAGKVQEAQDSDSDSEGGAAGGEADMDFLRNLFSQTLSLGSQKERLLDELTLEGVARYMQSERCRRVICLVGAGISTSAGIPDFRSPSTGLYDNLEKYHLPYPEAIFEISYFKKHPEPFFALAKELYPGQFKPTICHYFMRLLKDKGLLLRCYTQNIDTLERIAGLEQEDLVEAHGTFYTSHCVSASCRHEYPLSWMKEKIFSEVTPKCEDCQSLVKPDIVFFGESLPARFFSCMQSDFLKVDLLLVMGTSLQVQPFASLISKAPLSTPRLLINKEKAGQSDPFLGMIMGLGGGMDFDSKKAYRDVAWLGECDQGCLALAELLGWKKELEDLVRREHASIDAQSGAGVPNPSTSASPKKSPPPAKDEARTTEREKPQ

[3] = species: Homo sapiens; assay: Inhibition of protease (unknown origin) using deacetylated peptide as substrate assessed as luminescence at 10 uM after 30 mins relative to control; set-up: scale not given: the % may be the effect or the level left
In short: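 Counter-screen without sirtuin: compound from DMSO stock diluted in Sirt-Glo buffer, then Sirt-Glo reagent added carrying non-acetylated control peptide. DMSO was 2.5% v/v. Mixed by shaking 30 min at 25 °C, then luminescence read. Result is % of control (peptide plus reagent in vehicle) after subtracting the vehicle-only blank.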

[4] = target: T3, NAD-dependent protein deacetylase sirtuin-1 (Homo sapiens, UniProt Q96EB6); assay: Inhibition of human recombinant SIRT1 assessed as deacetylation of N-acetyl lysine residue in p53 (317 to 320) after 30 mins by luciferase-mediated luminescence assay
T3 sequence (Q96EB6 whole entry): T1 sequence (whole entry)

[5] = species: Homo sapiens; assay: Selectivity ratio of IC50 for human recombinant SIRT1 to IC50 for human recombinant SIRT2
[6] = Self-aggregation of the compound in PBS assessed as derived light scattering count rate at 10 uM at pH 7.4 (reference value: 15.5 +/- 0.4 kilocount/sec); assay type: physicochemical; details: buffer, pH 7.4, 10 µM
[7] = Self-aggregation of the compound in PBS assessed as derived light scattering count rate at 1 uM at pH 7.4 (reference value: 15.5 +/- 0.4 kilocount/sec); assay type: physicochemical; details: buffer, pH 7.4, 1 µM
[8] = Solubility of the compound in phosphate buffer at pH 7.4 at 25 degC by turbimetric method; assay type: physicochemical
In short: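 Turbidimetric solubility. Compound from DMSO stock was added to phosphate buffer pH 7.4 at 1–50 µM final, with 1% v/v DMSO. Plate shaken 30 min at 25 °C and absorbance read at 620 nm. Solubility is assigned to the concentration range where absorbance rises two-fold or more, from 3 separate determinations.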

[9] = Cytotoxicity against human IMR90 cells assessed as cell viability after 72 hrs by MTS assay; assay type: cell-based; details: IMR-90, 72 h
[10] = Self-aggregation of the compound in PBS assessed as derived light scattering count rate at 250 uM at pH 7.4 (reference value: 15.5 +/- 0.4 kilocount/sec); assay type: physicochemical; details: buffer, pH 7.4, 250 µM
[11] = Self-aggregation activity of the compound in PBS assessed as derived light scattering count rate at 25 uM at pH 7.4 (reference value: 15.5 +/- 0.4 kilocount/sec); assay type: physicochemical; details: buffer, pH 7.4, 25 µM

With `CCCCCCCCn1c2c(c3cc(-c4cccc(C)c4)ccc31)CN(C(=O)OCC)CC2` the inhibition [1] was “inactive”.
With `CCCCCCCCn1c2c(c3cc(-c4cnc(N)nc4)ccc31)CN(S(C)(=O)=O)CC2` the inhibition [1] was “inactive”.
For `CCCCn1c2c(c3cc(-c4ccc(S(C)(=O)=O)cc4)ccc31)CNCC2`, the inhibition [1] was “inactive”, the IC50 [2] was 20 µM and the Activity [3] was 98.6%.
With `CCCCCCCCn1c2c(c3cc(-c4cccc(C)c4)ccc31)CNCC2` the inhibition [1] was 5.1%, the IC50 [4] was 20 µM and the IC50 [2] was 10.1 µM. It also gave a Ratio IC50 [5] of 2.
Work on `CCCCCCCCn1c2c(c3cc(-c4cnc(N)nc4)ccc31)CNCC2` yielded an inhibition [1] of 2.4%, an IC50 [4] of 38 µM and an IC50 [2] of 11.8 µM. The Activity [3] was 96.3%, the Activity [6] was 137 kC/sec and the Activity [7] was 16.1 kC/sec. The solubility kinetic [8] was 6.3 µM (≈ 2.38 µg/mL).
For `CCCCCCCCn1c2c(c3cc(-c4cccc(C)c4)ccc31)CN(Cc1ccc(O)cc1)CC2`, the inhibition [1] was “inactive”.
In the case of `Cc1cccc(-c2ccc3[nH]c4c(c3c2)CN(C)CC4)c1`, the IC50 [2] is reported as 83 µM.
With `CCCCCCCCn1c2c(c3cc(-c4cnc(N)nc4)ccc31)CN(C(=O)OCC)CC2` the inhibition [1] was “inactive”.
Work on `CCCCCCCCn1c2c(c3cc(-c4cccc(C)c4)ccc31)CN(C)CC2` yielded an inhibition [1] of 66.4%, an IC50 [4] of 21 µM and an IC50 [2] of 6.2 µM. The Activity [3] was 98.6%, the Activity [6] was 178 kC/sec and the Activity [7] was 17.9 kC/sec. For the same compound, the solubility kinetic [8] was 3.1 µM (≈ 1.2 µg/mL).
Work on `CCCCCCCCn1c2c(c3cc(-c4cccc(C)c4)ccc31)CN(Cc1ccccc1)CC2` yielded an inhibition [1] of less than 5%, an IC50 [4] greater than 100 µM and an IC50 [2] of 8.2 µM. For the same compound, the Activity [3] was 99%, the Activity [6] was 769 kC/sec and the Activity [7] was 32 kC/sec.
For `CCCCCCCCn1c2c(c3cc(-c4cnc(N)nc4)ccc31)CN(C)CC2`, the inhibition [1] was “inactive”, the IC50 [4] was greater than 100 µM and the IC50 [2] was 17.9 µM. It also gave an Activity [3] of 98.7%, an Activity [6] of 24 kC/sec and an Activity [7] of 15.8 kC/sec.
For `CCCCCCCCn1c2c(c3cc(-c4cnc(N)nc4)ccc31)CN(CC)CC2`, the inhibition [1] was “inactive”.
`CCCCCCCCn1c2c(c3cc(-c4ccc(S(C)(=O)=O)cc4)ccc31)CN(C(N)=O)CC2` gave an inhibition [1] of 51.8%, an IC50 [4] of 28 µM and an IC50 [2] of 4 µM. For the same compound, the Activity [3] was 98.6%, the Activity [6] was 29 kC/sec and the Activity [7] was 15.6 kC/sec. It also gave an IC50 [9] of 14.5 µM and a solubility kinetic [8] of 1.6 µM (≈ 0.771 µg/mL).
Compound `CCCCCCCCn1c2c(c3cc(-c4ccc(S(C)(=O)=O)cc4)ccc31)CN(C)CC2` has an inhibition [1] of 12.8%, an IC50 [4] greater than 250 µM and an IC50 [2] of 6 µM. The Activity [3] was 97.8%, the Activity [6] was 130.7 kC/sec and the Activity [7] was 17 kC/sec. The Ratio IC50 [5] was greater than 40 and the solubility kinetic [8] was 3.1 µM (≈ 1.4 µg/mL).
Compound `O=C(OCc1ccccc1)c1ccccc1` [BENZYL BENZOATE] has an Activity [10] of 1148 kC/sec and an Activity [11] of 76 kC/sec.
In the case of `CCCCCCCCn1c2c(c3cc(-c4cnc(N)nc4)ccc31)CN(CCO)CC2`, the inhibition [1] is reported as “inactive”.
For `CCCCn1c2c(c3cc(-c4cnc(N)nc4)ccc31)CNCC2`, the inhibition [1] was “inactive” and the IC50 [2] was greater than 100 µM.
With `CCCCCCCCn1c2c(c3cc(-c4ccnc(F)c4)ccc31)CN(C(N)=O)CC2` the inhibition [1] was “inactive”.
With `CCCCCCCCn1c2c(c3cc(-c4cnc(N)nc4)ccc31)CN(C(N)=O)CC2` the inhibition [1] was “inactive”, the IC50 [4] was 63 µM and the IC50 [2] was 14 µM.
With `Cc1cccc(-c2ccc3[nH]c4c(c3c2)CNCC4)c1` the IC50 [2] was 100 µM.
With `CCCCCCCCn1c2c(c3cc(-c4ccnc(F)c4)ccc31)CNCC2` the inhibition [1] was 1.1%.
`CCCCCCCCn1c2c(c3cc(-c4cccc(C)c4)ccc31)CN(C(C)C)CC2` gave an inhibition [1] of 2.4%, an IC50 [4] of 26 µM and an IC50 [2] of 11.2 µM. It also gave an Activity [3] of 100%, an Activity [6] of 558 kC/sec and an Activity [7] of 27 kC/sec. It also gave a solubility kinetic [8] of 1.6 µM (≈ 0.667 µg/mL).
With `CCCCn1c2c(c3cc(-c4cccc(C)c4)ccc31)CNCC2` the inhibition [1] was “inactive” and the IC50 [2] was 96 µM.
`CCCCCCCCn1c2c(c3cc(-c4cnc(N)nc4)ccc31)CN(C(C)C)CC2` gave an inhibition [1] of 15.3%, an IC50 [4] of 56 µM and an IC50 [2] of 20 µM. It also gave an Activity [6] of 137 kC/sec and an Activity [7] of 16.8 kC/sec.
In the case of `CC(C)=CCn1c2c(c3cc(-c4cccc(C)c4)ccc31)CN(Cc1ccc(O)cc1)CC2`, the inhibition [1] is reported as “inactive”.
With `CCCCCCCCn1c2c(c3cc(F)ccc31)CN(C)CC2` the inhibition [1] was “inactive”.
In the case of `CCCCCCCCn1c2c(c3cc(-c4cccc(C)c4)ccc31)CN(C(N)=O)CC2`, the inhibition [1] is reported as “inactive”, the IC50 [4] is reported as greater than 100 µM and the IC50 [2] is reported as 7.8 µM. It also gave an Activity [3] of 97.1%, an Activity [6] of 541 kC/sec and an Activity [7] of 19 kC/sec.
In the case of `CN1CCc2[nH]c3ccc(-c4ccc(S(C)(=O)=O)cc4)cc3c2C1`, the IC50 [2] is reported as greater than 250 µM.
With `CCCCCCCCn1c2c(c3cc(F)ccc31)CN(Cc1ccc(O)cc1)CC2` the inhibition [1] was “inactive”.
`CN1CCc2[nH]c3ccc(-c4cnc(N)nc4)cc3c2C1` gave an IC50 [2] greater than 250 µM.
